How the values were obtained:
[1] = Cytotoxicity against human A549 cells assessed as reduction in cell viability after 48 hrs by CCK8 assay; type: cell-based
Influenza A virus [2] = test: Antiviral activity against Influenza A virus A/WSN/33(H1N1) infected in HEK293T-Gluc cells pretreated for 2 hrs followed by viral infection and measured after 24 hrs by Gaussia luciferase reporter gene assay; type: functional, organism-based; conditions: A/WSN/1933(H1N1), HEK-293T
In short: (§1)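 Reporter cells were HEK293T cells stably transfected with pLenti6-Gluc, which constitutively expresses negative-strand Gaussia luciferase RNA that becomes positive-strand on IAV infection. Cells were infected with A/WSN/33 or A/PR/8/1934 (H1N1). Antiviral activity was read as Gluc signal, and IC50 values were derived. Ribavirin served as positive control.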

[3] = Cytotoxicity against human HEK293T cells assessed as reduction in cell viability after 48 hrs by CCK8 assay; type: cell-based, HEK-293T
[4] = Selectivity index, ratio of CC50 for human HEK293T cells to IC50 for Influenza A virus A/WSN/33(H1N1) infected in HEK293T-Gluc cells; type: toxicity, cell-based; conditions: read-out: Ratio CC50/IC50
Influenza A virus [5] = test: Antiviral activity against Influenza A virus A/PR/8/34 (H1N1) infected in HEK293T-Gluc cells pretreated for 2 hrs followed by viral infection and measured after 24 hrs by Gaussia luciferase reporter gene assay; type: functional, organism-based; conditions: A/Puerto Rico/8/1934(H1N1), HEK-293T; in short: as §1
Influenza A virus [6] = test: Antiviral activity against Influenza A virus A/WSN/33(H1N1) infected in HEK293T-Gluc cells assessed as inhibition of virus infection at 10 uM pretreated for 2 hrs followed by viral infection and measured after 24 hrs by Gaussia luciferase reporter gene assay; type: functional; conditions: A/WSN/1933(H1N1), HEK-293T, time 26 hrs
In short: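 A single-concentration screen at 10 μM was run against A/WSN/33 (H1N1) in HEK293T-Gluc reporter cells. These cells carry a stably transfected pLenti6-Gluc construct expressing negative-strand Gaussia luciferase RNA that is converted to positive strand upon infection. Inhibition ratio of infection was read from Gluc activity.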

O=C(CNc1nc(N2CCOCC2)nc2ccccc12)NCc1ccccc1
CC50 at 48 h [1]: > 100 µM
IC50 (Influenza A virus [2]): 3.83 µM
CC50 at 48 h [3]: > 100 µM
selectivity ratio [4]: > 26.1
IC50 (Influenza A virus [5]): 6.05 µM

O=C(CNc1nc(N2CCc3ccccc3C2)nc2ccccc12)NCc1ccccc1
CC50 at 48 h [1]: 12.8 µM
IC50 (Influenza A virus [2]): 6.84 µM
CC50 at 48 h [3]: 29.4 µM
selectivity ratio [4]: 4.3
IC50 (Influenza A virus [5]): 0.12 µM

O=C(CNc1nc(N2CCCC2)nc2ccccc12)NCc1ccco1
IC50 (Influenza A virus [2]): 39.4 µM
CC50 at 48 h [3]: > 100 µM
selectivity ratio [4]: > 2.54

CN1CCN(c2nc(NCC(=O)NCc3ccccc3)c3ccccc3n2)CC1
IC50 (Influenza A virus [2]): 11.5 µM
CC50 at 48 h [3]: > 100 µM
selectivity ratio [4]: > 8.72

CCOc1ccc(NC(=O)CSc2c[nH]c3ccc(Br)cc23)cc1
CC50 at 48 h [1]: 71.4 µM
inhibition at 10 µM (Influenza A virus [6]): 90.2%
IC50 (Influenza A virus [2]): 4.18 µM
CC50 at 48 h [3]: 44 µM
selectivity ratio [4]: 10.5
IC50 (Influenza A virus [5]): 0.33 µM

CCN(CC)c1nc(SCC(=O)NCc2ccccc2)c2ccccc2n1
IC50 (Influenza A virus [2]): 19.2 µM
CC50 at 48 h [3]: > 100 µM
selectivity ratio [4]: > 5.22

O=C(CNc1nc(N2CCCC2)nc2ccccc12)Nc1cc(Cl)cc(Cl)c1
CC50 at 48 h [1]: 5.92 µM
IC50 (Influenza A virus [2]): 9.04 µM
CC50 at 48 h [3]: 15.9 µM
selectivity ratio [4]: 1.75
IC50 (Influenza A virus [5]): 0.95 µM

O=C(CNc1nc(N2CCc3ccccc3C2)nc2ccccc12)Nc1ccc2ccccc2c1
IC50 (Influenza A virus [2]): 3.43 µM
CC50 at 48 h [3]: > 100 µM
selectivity ratio [4]: > 29.1

— ChEMBL document CHEMBL4765426, “Design, synthesis and in vitro anti-influenza A virus evaluation of novel quinazoline derivatives containing S-acetamide and NH-acetamide moieties at C-4” (Eur J Med Chem, 2020)
